Screening data deposited in PubChem by several laboratories.
Sampled rows, rich in hits. Any-hit rate of the full collection: about 3.8%.
Lipid droplet: inhibitors of hepatocyte lipid droplet formation, primary screen, imaging, high-throughput imaging, BODIPY stain. actives 0.4% (n = 240,000). inhibition, % at 6.5 µM. AML12 mouse hepatocytes, oleate lipid droplets;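 active = lipid droplet intensity inhibited by at least 50%, with more than 500 cells counted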
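Material – AML12 mouse liver cells · Also added – oleate loading, 100 µM · Compound dosing – 6.5 µM single-point dosing · Times – overnight treatment with compound plus oleate · Measured by – fluorescence imaging, 20x objective, two fields per well · Read-out – percent inhibition of filter-corrected integrated lipid droplet intensity per well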
RGS4 act: RGS4 potentiators or activators, primary screen, cell-based, HEK293 M3R inducible RGS4, calcium flux; carbachol calcium flux Fluo4; stronger effect = lower value; B-score at 10 µM; actives 0.92% (n = 310,000); AID 463111, 2010;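 active = B-score of the integrated calcium signal more than 4 SD below the library mean, with starting fluorescence not abnormally high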;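 also: negative B-score means reduced calcium response which marks RGS4 activation or potentiation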
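Material: Inducible-RGS4 HEK293 cells carrying M3 receptor; also added: carbachol at ECmax as muscarinic agonist stimulus; incubation: compound preincubation 20 min at room temperature before agonist; signal: Fluo4-AM (2 µM) calcium-flux fluorescence, kinetic read; measure: integrated calcium ratio converted to B score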
MrgX1 agonist: agonists of human MrgX1 receptor, primary screen, HEK293 cells, Fluo-4 calcium flux; Mas-related G-protein coupled receptor member X1 (Homo sapiens), Q96LB2; Fluo-4 calcium fluorescence, agonist mode; stronger effect = higher value; B-score at 10 µM; actives 0.44% (n = 310,000); AID 588627, 2011;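 active = calcium response B-score plate-corrected fluorescence ratio at least 3 library SD, with starting fluorescence B-score inside 5 SD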
Target sequence (Q96LB2 whole entry, looked up): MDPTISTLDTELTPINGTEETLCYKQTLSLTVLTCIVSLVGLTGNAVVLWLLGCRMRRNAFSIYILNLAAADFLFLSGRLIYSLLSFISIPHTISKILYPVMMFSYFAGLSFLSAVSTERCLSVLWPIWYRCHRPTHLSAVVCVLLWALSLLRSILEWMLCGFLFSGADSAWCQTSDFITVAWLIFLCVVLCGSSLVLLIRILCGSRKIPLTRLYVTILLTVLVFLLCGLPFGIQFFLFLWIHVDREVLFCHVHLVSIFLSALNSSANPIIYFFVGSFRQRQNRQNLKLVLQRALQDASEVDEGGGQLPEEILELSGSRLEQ
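Material: HEK293 cells stably expressing human MrgX1 receptor | Quantity: 15,000 cells per well | Times: Cells plated overnight, dye loaded 0.5 h 37 °C, 0.5 h room temperature | Measured by: Kinetic Fluo-4 NW fluorescence of intracellular calcium | Control set: Positive and negative controls per plate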
MrgX1 allo act: positive allosteric modulators of MrgX1, primary screen, HEK293 cells, Fluo-4 calcium flux | Mas-related G-protein coupled receptor member X1 (Homo sapiens), Q96LB2 | FDSS; stronger effect = higher value | B-score at 10 µM | actives 0.63% (n = 310,000) | AID 588675, 2011;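 active = plate-corrected calcium response at least 3 library SD above typical, normal starting fluorescence, not activating the receptor alone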;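 also: compound read alongside a low EC10 to EC30 dose of BAM8-22 agonist; peak minus trough fluorescence over baseline measured at the second addition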
RGS4 block: RGS4 inhibitors, primary screen, cell-based, HEK293 M3R inducible RGS4, calcium flux. actives 0.45% (n = 310,000). Fluo-4 calcium flux; stronger effect = higher value; triggered by carbachol at its EC20. B-score at 10 µM;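 active = B-score, a plate-corrected calcium signal, over three deviations above library mean, with baseline fluorescence within five deviations of library mean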;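 also: RGS4 expression induced by doxycycline in cells with stable M3 receptor; B-score is computed from the integrated fluorescence ratio over baseline after carbachol; higher B-score means a larger calcium signal and so more RGS4 inhibition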
Target sequence (P49798 whole entry, looked up): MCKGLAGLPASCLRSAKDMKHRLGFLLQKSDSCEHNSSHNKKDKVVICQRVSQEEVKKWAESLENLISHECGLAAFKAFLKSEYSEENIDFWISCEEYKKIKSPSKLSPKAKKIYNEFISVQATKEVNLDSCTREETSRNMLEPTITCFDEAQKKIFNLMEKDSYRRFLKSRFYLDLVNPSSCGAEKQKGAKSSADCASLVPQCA
MrgX1 antagonist: antagonists of human MrgX1 receptor, primary screen, HEK293 cells, Fluo-4 calcium flux. Mas-related G-protein coupled receptor member X1 (Homo sapiens), Q96LB2. BAM8-22 antagonism; stronger effect = lower value. B-score at 10 µM. actives 1.3% (n = 310,000);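 active = calcium-response B-score plate-corrected more than 3 library SD below zero, starting fluorescence within 5 deviations, no agonist response on first addition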;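 also: peak minus trough fluorescence over baseline after final BAM8-22 challenge near maximal dose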
Lipid drop inh: hepatocyte lipid droplet accumulation inhibitors, confirmation, imaging, AML12 mouse hepatocytes, single concentration, high-content; shares compounds with Lipid droplet; BODIPY lipid droplet imaging; droplets induced with 100 µM oleic acid; inhibition, % at 5.2 µM; actives 65% (n = 870); AID 463183, 2010;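 active = inhibition of lipid droplet metric at least 50%, with more than 300 cells in each of four replicates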;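 also: plate controls were DMSO with oleic acid for no effect and 5 µM Triacsin-C for full effect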
AML12 cytotox: AML12 hepatocyte cytotoxicity, counter-screen for hepatic lipid droplet formation project, imaging, DAPI nuclear morphology imaging; shares compounds with Lipid droplet; AML12 mouse hepatocytes; stronger effect = higher value; cells fed 100 µM oleate overnight; z-score at 5 µM; actives 3% (n = 870); AID 463200, 2010; in the data active = z-score above about 6.3;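 also: compound exposure lasted overnight at 37 °C before fixation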
AML12 tox conf: AML12 hepatocyte cytotoxicity, confirmation, cytotoxicity control for hepatic lipid droplet formation project, cell-based, single concentration | AID 463219, 2010 | shares compounds with Lipid droplet | 530 tested, under 10 active | cytotoxicity, % at 50 µM | AML12 mouse hepatocyte viability, ATP luminescence; cells loaded with 100 µM oleic acid;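 active = cytotoxicity above 50% in each of four replicates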;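 also: compound exposure lasted overnight at 37 °C before the ATP read; 0% = DMSO-treated cells and 100% = wells with no cells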
RGS4 act valid: reduced carbachol calcium response, RGS4-induced M3R cells, confirmation, RGS4 activator project, cell-based, HEK293 M3R/RGS4 inducible, calcium flux, duplicate; shares compounds with RGS4 act; inhibition, % at 10 µM; carbachol calcium flux Fluo4; AID 602282, 2012; actives 89% (n = 1,100);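 active = inhibition above 3 SD of the buffer control wells, cut at about 41% in these data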;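 also: signal is the integrated peak-minus-minimum Fluo4 fluorescence over baseline ratio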
M3R Ca counter: RGS4 activator counter-screen hit in non-induced cells; shares compounds with RGS4 act; HEK293 M3R non-induced RGS4, Fluo4 calcium flux; after carbachol challenge at its EC90; inhibition, % at 10 µM; actives 82% (n = 1,100); AID 602283;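 active = inhibition exceeding 3 SD of buffer-only control wells, cut at about 26% in these data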;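 also: percent drop in integrated peak-minus-baseline over baseline Fluo4 ratio after carbachol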
RGS4 inh valid: enhanced carbachol calcium response, M3R/RGS4 cells, RGS4 inhibitor project, cell-based, validation screen, HEK293 M3R/RGS4, calcium flux. shares compounds with RGS4 block. actives 65% (n = 1,700). carbachol calcium Fluo-4 fluorescence; carbachol added at its EC20; 0 = buffer wells, 100 = carbachol control. calcium response, % at 10 µM;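 active = duplicate-averaged calcium response above the buffer-only control mean plus 5 SD of those controls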;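 also: integrated fluorescence ratio F max minus min over baseline F0; higher response in RGS4-induced cells means RGS4 inhibition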
M3R Ca ctr: carbachol calcium response in non-induced M3R cells, confirmation, counter-screen for RGS4 inhibitor project, cell-based, HEK293 M3R; shares compounds with RGS4 block; carbachol calcium Fluo-4; submaximal (EC20) carbachol stimulus; buffer wells 0%, carbachol control wells 100%; activity (percent), % at 10 µM; actives 20% (n = 1,900); call rule not given here;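 also: RGS4 induction absent so cells express M3R without RGS4; higher means more calcium signal and flags a non-specific hit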
RGS4 inh ctr2: second RGS4 inhibitor counter-screen in uninduced cells lacking carbachol | shares compounds with RGS4 block | HEK293 M3R/RGS4 non-induced, Fluo-4 calcium, no carbachol; normalised: buffer wells 0%, carbachol wells 100% | calcium response (agonist-mode artifact), % at 10 µM | actives 22% (n = 1,900) | AID 493001;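 active = duplicate-averaged calcium rise in uninduced cells above buffer wells' mean plus 5 SD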
MrgX1 ant reconf: MrgX1 receptor antagonists, duplicate retest, confirmation, HEK293 cells, Fluo-4 calcium flux. shares compounds with MrgX1 antagonist. BAM8-22 calcium flux; stronger effect = lower value. remaining BAM8-22 calcium response % of control (stronger effect = lower value), % at 10 µM. actives 19% (n = 2,300). AID 602420, 2012;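 active = remaining agonist calcium response no higher than 100% minus 3 SD of agonist-only control wells, with starting fluorescence near control levels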;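 also: agonist BAM8-22 given at a near maximal EC90 to ECmax level; peak minus minimum fluorescence divided by baseline after agonist addition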
HEK293 Ca flux: nonspecific calcium signal in parental HEK293, confirmation, counter-screen for MrgX1 antagonist project, parental HEK293 cells, Fluo-4 calcium flux. actives 2% (n = 4,000). fluorescence ratio F(max-min)/F0 at 10 µM. shares compounds with MrgX1 antagonist. Fluo-4 calcium fluorescence, FDSS;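 active = duplicate-averaged calcium fluorescence ratio at least three times the standard deviation of buffer wells, a nonspecific response in parental cells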
HEK293 Ca counter: calcium response in parental HEK293 cells, primary screen, counter-screen for MrgX1 allosteric activator project, cell-based, Fluo-4 calcium flux, duplicate. shares compounds with MrgX1 antagonist. Fluo-4 fluorescence ratio; stronger effect = higher value. fluorescence ratio F(max-min)/F0 at 10 µM. actives 0.4% (n = 4,000). AID 624114, 2012;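 active = calcium fluorescence ratio, averaged over duplicates, at least 3 SD of the buffer-well ratio, meaning a nonspecific response in receptor-free cells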;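 also: untransfected parental HEK293 lacking MrgX1 used as counterscreen for MrgX1 allosteric activators; fluorescence change taken during the second addition on a kinetic imager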
HEK293 Ca cntr2: calcium response in parental HEK293 cells, primary screen, counter-screen for MrgX1 agonist project, cell-based, Fluo-4 calcium flux, duplicate, agonist mode; shares compounds with MrgX1 antagonist; actives 8.7% (n = 4,000); Fluo-4 calcium fluorescence (FDSS); stronger effect = higher value; fluorescence ratio F(max-min)/F0 at 10 µM; AID 624115, 2012;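 active = calcium fluorescence ratio at least three times the spread of buffer wells, meaning a non-specific response in parental cells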
* marks the source's active call; other numbers are inactive results; i = inactive; nt = not tested or not shown.

SMILES	Lipid droplet	RGS4 act	MrgX1 agonist	MrgX1 allo act	RGS4 block	MrgX1 antagonist	RGS4 act valid	M3R Ca counter	others
COc1ccccc1OCC(=O)NCC1CCCN(Cc2cnn(C(C)C)c2)C1 (configuration not stated)	2	i	i	i	i	i	nt	nt
Oc1ccc(N=Nc2cccc(C(F)(F)F)c2)cc1C=Nc1ccc(N2CCOCC2)cc1	58*	i	i	i	9.7*	i	nt	nt	Lipid drop inh=41;AML12 cytotox=-0.23;RGS4 inh valid=28%*;M3R Ca ctr=46%*;RGS4 inh ctr2=i
O=C1CC(Cc2ccccc2)C(=O)N1CCc1ccc2c(c1)OCO2 (configuration not stated)	0	i	i	i	i	i	nt	nt
CCOC(=O)C1(C)NC(c2ccco2)C2C(=O)N(CC)C(=O)C21 (configuration not stated)	12	i	i	i	i	i	nt	nt
O=C1CC(c2ccco2)Cc2nc(N3CCN(Cc4ccc5c(c4)OCO5)CC3)ncc21 (configuration not stated)	-1	-8.9*	i	i	i	i	88*	65*
O=C(O)c1cccc(N2CCCC2=O)c1	1	i	i	i	i	i	nt	nt
Cc1cccc(-c2cc(C(=O)Nc3cccnc3)c3ccccc3n2)c1	-2	-9.5*	i	i	i	i	56*	0
O=C(c1ccco1)N1CCN(c2nc(C3CC3)nc3sc4c(c23)CCCC4)CC1	nt	-8.5*	i	i	i	i	87*	45*
CC(=O)c1c(C)[nH]c(C(=O)Nc2nc(-c3ccc(-c4ccccc4)cc3)cs2)c1C	95*	i	i	i	i	-12*	nt	nt	Lipid drop inh=-2;AML12 cytotox=-0.39;MrgX1 ant reconf=52%*;HEK293 Ca flux=i;HEK293 Ca counter=i;HEK293 Ca cntr2=i
Cc1ccc(OS(=O)(=O)c2c(C)nn(C)c2Cl)c(C)c1	-9	-9.9*	i	i	i	i	90*	93*
Cc1c(CCOC(=O)C23CC4CC(CC(C4)C2)C3)sc[n+]1Cc1ccccc1	10	-12*	i	i	i	i	92*	61*
O=c1c(C/C=C/c2ccccc2)c(O)ccn1CCc1c[nH]c2ccccc12	60*	i	i	i	5.7*	i	nt	nt	Lipid drop inh=105*;AML12 cytotox=-0.19;AML12 tox conf=13;RGS4 inh valid=12%*;M3R Ca ctr=30%*;RGS4 inh ctr2=i
CCC(C)NCCOc1ccc(C(C)(C)c2ccccc2)cc1 (configuration not stated)	51*	-7.8*	i	i	i	i	79*	34*	Lipid drop inh=28;AML12 cytotox=-0.5
COc1cccc(OC)c1C(=O)Nc1nc(-c2ccccc2)cs1	-26	i	i	i	i	i	nt	nt	RGS4 inh valid=i;M3R Ca ctr=i;RGS4 inh ctr2=i
COc1ccc(OC)c(/C=N\NC(=O)c2cc3c(ccc4ccccc43)o2)c1	3	i	i	i	i	i	nt	nt
Cc1ccc(C(=O)NCCN(C)C)c(C)c1	1	i	i	i	i	i	nt	nt
CN(C)C(C)(C)C#CC(O)(c1ccccc1)c1ccccc1	-8	-8.7*	i	i	i	i	92*	88*
